Source: paper PMC4938767 (Structure (London, England : 1993), 2016)

Experiments:
hNaa60 1–184 = experiment: Size-exclusion chromatography, dimer to monomer transition; design: species or system human; details: with Ac-CoA
[1] = test system: N-terminal acetyltransferase Naa50; details: ref Evjenth et al., 2012; cited from earlier work
other acetyltransferases = details: ref De Angelis et al., 1998; Thompson et al., 2001; cited from earlier work
[2] = DSF / purification stability of hNaa60 point mutants; details: for initial fluorescence (in words): vs hNaa60 WT; for stability on purification (in words): data not shown
[3] = test system: substrate polypeptide MKAV24; type: biochemical; details: for Wild-type efficiency (%): catalytic efficiency relative to hNaa60 WT; for Kcat/Km: hNaa60 variant, substrate peptide MKAV24, 50 mM HEPES pH 7.5, 100 mM NaCl, 2 mM EDTA, DTNB, 412 nm; for catalytic efficiency (in words): β3–β4 loop contact mutants; for reduction in catalytic efficiency: substrate MKAV24, compared to hNaa60 WT; for change in Km (in words): substrate MKAV24, vs hNaa60 WT
How it was run: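 Purified hNaa60 variants (His-SUMO tag cleaved, nickel-purified) with peptide and Ac-CoA in assay buffer, quenched with 3.2 M guanidinium-HCl/100 mM sodium phosphate pH 6.8. CoA detected with DTNB (2 mM final) at 412 nm, negative-control background subtracted. Thiophenolate quantified with ε = 13.7 × 103 M−1 cm−1. Rates taken in the linear phase and fitted for kinetic constants.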

CC(=O)SCCNC(=O)CCNC(=O)[C@H](O)C(C)(C)COP(=O)(O)OP(=O)(O)OC[C@H]1O[C@@H](n2cnc3c(N)ncnc32)[C@H](O)[C@@H]1OP(=O)(O)O [Ac-CoA, acetyl CoA]
elution of hNaa60 1–184 (oligomeric state, in words) (hNaa60 1–184): elutes at a column volume corresponding to twice the theoretical size of the enzyme

CCNC(=O)CCNC(=O)[C@H](O)C(C)(C)COP(=O)(O)OP(=O)(O)OC[C@H]1O[C@@H](n2cnc3c(N)ncnc32)[C@H](O)[C@@H]1OP(=O)(O)O [desulfoCoA]
inhibitor type (Naa50) [1]: competitive inhibitor | inhibitor type (other acetyltransferases) (other acetyltransferases): competitive inhibitor

D81A: hNaa60 point mutant, β3–β4 loop contact
destabilization compared to hNaa60 WT (in words) ([2]; DSF): clearly destabilized compared to hNaa60 WT | initial fluorescence (in words) ([2]; DSF): higher initial fluorescence | Wild-type efficiency (%) ([3]; substrate MKAV24): 136.9% | Kcat/Km [3]: 518 M⁻¹ s⁻¹ | catalytic efficiency (in words) ([3]; substrate MKAV24): modest overall effect on catalytic efficiency

H138A: hNaa60 point mutant, catalytic residue
stability on purification (in words) [2]: unstable and could not be purified

H138F: hNaa60 point mutant, catalytic residue
stability on purification (in words) [2]: unstable and could not be purified

I36A: hNaa60 point mutant, M1p hydrophobic pocket
destabilization compared to hNaa60 WT (in words) ([2]; DSF): did not show any signs of destabilization | Kcat/Km [3]: 60 M⁻¹ s⁻¹ | reduction in catalytic efficiency [3]: ~6 fold | change in Km (in words) [3]: small increase in Km

I84A: hNaa60 point mutant, β3–β4 loop contact
destabilization compared to hNaa60 WT (in words) ([2]; DSF): clearly destabilized compared to hNaa60 WT | initial fluorescence (in words) ([2]; DSF): higher initial fluorescence | Wild-type efficiency (%) ([3]; substrate MKAV24): 200.4% | Kcat/Km [3]: 758 M⁻¹ s⁻¹ | catalytic efficiency (in words) ([3]; substrate MKAV24): modest overall effect on catalytic efficiency

I167A: hNaa60 point mutant, M1p hydrophobic pocket
Wild-type efficiency (%) ([3]; substrate MKAV24): 33.3% | Kcat/Km [3]: 123 M⁻¹ s⁻¹ | reduction in catalytic efficiency [3]: ~3 fold | change in Km (in words) [3]: small increase in Km

L140A: hNaa60 point mutant, M1p hydrophobic pocket
Wild-type efficiency (%) ([3]; substrate MKAV24): 56.0% | Kcat/Km [3]: 210 M⁻¹ s⁻¹ | catalytic efficiency (kcat/Km) as fold of hNaa60 WT ([3]; substrate MKAV24): approximately 0.5 fold

P35A/I36A/I167A: hNaa60 triple mutant
Wild-type efficiency (%) ([3]; substrate MKAV24): <10% | catalytic activity (in words) ([3]; substrate MKAV24): not able to detect any catalytic activity

P35A: hNaa60 point mutant, M1p hydrophobic pocket
Kcat/Km [3]: 60 M⁻¹ s⁻¹ | reduction in catalytic efficiency [3]: ~6 fold | change in Km (in words) [3]: small increase in Km

WT: wild-type hNaa60 enzyme
melting point (apo) ([2]; DSF, apo hNaa60): 47.9 °C | Wild-type efficiency (%) ([3]; substrate MKAV24): 100%

Y38A: hNaa60 point mutant, peptide anchoring residue
Wild-type efficiency (%) ([3]; substrate MKAV24): <10% | catalytic activity (in words) ([3]; substrate MKAV24): complete loss of catalytic activity

Y97F: hNaa60 point mutant, catalytic residue
Wild-type efficiency (%) ([3]; substrate MKAV24): <10% | catalytic activity (in words) ([3]; substrate MKAV24): complete loss of catalytic activity

Y164A: hNaa60 point mutant, β3–β4 loop contact
Wild-type efficiency (%) ([3]; substrate MKAV24): 141.7% | Kcat/Km [3]: 535 M⁻¹ s⁻¹

Y164F: hNaa60 point mutant, β3–β4 loop contact
destabilization compared to hNaa60 WT (in words) ([2]; DSF): clearly destabilized compared to hNaa60 WT | Wild-type efficiency (%) ([3]; substrate MKAV24): 154.9% | Kcat/Km [3]: 585 M⁻¹ s⁻¹

Y165F: hNaa60 point mutant, peptide anchoring residue
Wild-type efficiency (%) ([3]; substrate MKAV24): 24.4% | Kcat/Km [3]: 90 M⁻¹ s⁻¹ | reduction in catalytic efficiency [3]: approximately 4 fold
